CHO parental Ca: counter-screen: ATP calcium response change in parental CHO cells; hit rate 0.63% among 330,000; parental CHO-K1, ATP-induced calcium, Fluo-8 fluorescence; inhibition, % at 5.6 µM;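 active = inhibition above that plate's mean sample inhibition plus 3 SD, cut at about 26% in these data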;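 also: 0% = ATP-challenged DMSO wells and 100% = DMSO wells without ATP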
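Assay system: parental CHO cells; Read-out basis: percent inhibition of ATP-evoked calcium rise, normalized to controls; Benchmarks: ATP and no-ATP DMSO wells; Compound dosing: single nominal dose of 5.6 µM per compound; Signal: Fluo-8 calcium dye fluorescence; Also added: ATP as calcium-mobilizing challenge; Repeats: singlicate.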
OX1R antag-1: blocks the human orexin 1 receptor; CHO/OX1R cells, Fluo-8 calcium fluorescence, orexin A; AID 434989; hit rate 0.43% among 330,000; inhibition, % at 5 µM;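 active = inhibition above its plate's threshold, mean inhibition of all tested compounds on the plate plus 3 SD, cut at about 37% in these data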;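 also: 0% = orexin A challenge wells and 100% = SB-334867-A antagonist wells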
Target sequence (O43613 whole entry, looked up): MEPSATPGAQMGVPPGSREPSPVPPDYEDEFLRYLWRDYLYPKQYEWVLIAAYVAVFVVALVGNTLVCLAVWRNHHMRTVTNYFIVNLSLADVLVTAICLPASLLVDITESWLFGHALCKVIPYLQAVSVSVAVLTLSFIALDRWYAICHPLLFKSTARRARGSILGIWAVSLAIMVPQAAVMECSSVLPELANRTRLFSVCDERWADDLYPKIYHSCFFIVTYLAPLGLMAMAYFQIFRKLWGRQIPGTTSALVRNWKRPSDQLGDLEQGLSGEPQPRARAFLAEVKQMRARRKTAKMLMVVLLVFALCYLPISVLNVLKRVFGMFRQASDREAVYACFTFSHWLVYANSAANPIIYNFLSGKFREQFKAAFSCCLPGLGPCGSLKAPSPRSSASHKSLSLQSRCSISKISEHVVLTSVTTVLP
TAAR1 agonist: agonists of human TAAR1; CHO RD-HGA16 TAAR1, Fluo-8 calcium fluorescence; vehicle wells 0%, saturating PEA agonist 100%; hit rate 0.99% among 360,000; activation, % at 3 µM; Q96RJ0;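 active = activation above the mean activation of all test compounds in the run plus 3 SD, cut at about 38% in these data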
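System: CHO RD-HGA16 cells carrying human TAAR1 plus Gα16; Incubation: 17-24 h seeding, 75 min 37 °C dye, 30 min RT; Measured by: Fluo-8 fluorescence, 5 s baseline then 140 s kinetic read; Control set: DMSO and PEA EC100; Replication: single well for each compound.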
TAAR1 antagonist: human TAAR1 antagonism; Q96RJ0; CHO RD-HGA16 TAAR1, Fluo-8 calcium fluorescence, antagonist; inhibition, % at 3 µM; hit rate 1.5% among 360,000;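 active = inhibition above a per-plate cutoff, the mean inhibition of test compounds on that plate plus 3 SD, cut at about 49% in these data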;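 also: 0% = DMSO plus EC80 beta-PEA response and 100% = DMSO alone without agonist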
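System: CHO RD-HGA16 cells bearing hTAAR1. Reagent: EC80 β-phenethylamine stimulus. Schedule: seeding 17-24 h prior, 75-min 37 °C, 30-min RT dye loading. Signal: Fluo-8 intracellular calcium dye fluorescence, real-time kinetic reads. Read-out: % inhibition from peak post-agonist over basal fluorescence ratio. Benchmarks: vehicle wells and EC80 agonist wells. Replicates: n of 1.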
OX1R antag-2: antagonists of human orexin 1 receptor (OX1R); inhibition, % at 6.6 µM; OX1R-expressing cells, FRET antagonist read-out; hit rate 1.8% among 330,000; AID 485270; in the data active = inhibition mostly above about 38%, no sharp cut-off; inactive = mostly below about 40%;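 also: 0% = agonist challenge alone and 100% = reference antagonist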
OX1R HTRF conf: confirmation of human orexin 1 receptor antagonists, HTRF format. shares compounds with OX1R antag-2. OX1R-expressing cells, HTRF antagonist assay. inhibition, % at 6.6 µM. hit rate 49% among 1,800; in the data active = inhibition above about 55%;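 also: CHO cells expressing OX1R stimulated with orexin A at about EC80; 0% = agonist challenge alone and 100% = reference antagonist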
CHO-K1 HTRF: counter-screen for OX1R antagonists: effect in parental CHO-K1 cells; AID 493232; shares compounds with OX1R antag-2; inhibition, % at 6.6 µM; hit rate 48% among 1,800; HTRF counterscreen; in the data active = inhibition above about 17%;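 also: 0% = agonist challenge with vehicle and 100% = vehicle alone without agonist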
The depositor's hits bear a star. A selection: hits, their analogues and other compounds. The true share with any hit is near 4%.

For CCN(CC(=O)NCc1cccs1)C(=O)c1cccc(S(=O)(=O)Nc2ccc(C)cc2)c1 the results were CHO parental Ca -34, OX1R antag-1 -7, TAAR1 agonist 7, TAAR1 antagonist -13 and OX1R antag-2 25.
CC(=O)Nc1cccc(NC(=S)Nc2ccc(F)cc2F)c1 was read as CHO parental Ca -9, OX1R antag-1 -9, TAAR1 agonist -1, TAAR1 antagonist 14 and OX1R antag-2 7.
CCN1CCCC1CNC(=O)C1CCCN(S(=O)(=O)c2cccc3nsnc23)C1 (stereo not drawn) was read as CHO parental Ca 2, OX1R antag-1 -17, TAAR1 agonist 5, TAAR1 antagonist -1, OX1R antag-2 118*, OX1R HTRF conf 39 and CHO-K1 HTRF 62*.
For O=c1c2ccccc2nc2ccc(N3CCOCC3)nn12 the results were CHO parental Ca -4, OX1R antag-1 -11, TAAR1 agonist 4, TAAR1 antagonist -1, OX1R antag-2 94*, OX1R HTRF conf 31 and CHO-K1 HTRF 37*.
Screening COc1ccc(/C=C2\OC(=O)c3c(OC)cccc32)cc1OC returned CHO parental Ca -17, OX1R antag-1 -17, TAAR1 agonist 3, TAAR1 antagonist -2, OX1R antag-2 78*, OX1R HTRF conf 66* and CHO-K1 HTRF 3.
For O=[N+]([O-])c1ccc2nnn(O)c2c1 the results were CHO parental Ca -8, OX1R antag-1 -13, TAAR1 agonist 1, TAAR1 antagonist -2, OX1R antag-2 91*, OX1R HTRF conf 31 and CHO-K1 HTRF 46*.
`CC1=NN(C(N)=S)C(=O)C1N=Nc1ccccc1C` (stereo not drawn) gave CHO parental Ca -31, OX1R antag-1 -23, TAAR1 agonist 3, TAAR1 antagonist -10, OX1R antag-2 96*, OX1R HTRF conf 31 and CHO-K1 HTRF 17*.
`NC(=O)C1CCN(C2=C(NS(=O)(=O)c3ccc(Cl)cc3)C(=O)c3ccccc3C2=O)CC1` gave CHO parental Ca -7, OX1R antag-1 -34, TAAR1 agonist 4, TAAR1 antagonist -1, OX1R antag-2 179*, OX1R HTRF conf 53 and CHO-K1 HTRF 57*.
For CCn1c(=O)cc(OCC(=O)O)c2ccccc21 the results were CHO parental Ca -1, OX1R antag-1 -13, TAAR1 agonist 7, TAAR1 antagonist 3 and OX1R antag-2 9.
For O=[N+]([O-])c1cnccc1Nc1ccc(F)cc1 the results were CHO parental Ca 6, OX1R antag-1 -16, TAAR1 agonist 0, TAAR1 antagonist -10, OX1R antag-2 127*, OX1R HTRF conf 36 and CHO-K1 HTRF 33*.
`COC(=O)c1ccc(NC(=O)COC(=O)COc2cccc3c2OC(C)(C)C3)cc1` gave CHO parental Ca -8, OX1R antag-1 -22, TAAR1 agonist 0, TAAR1 antagonist -1 and OX1R antag-2 2.
For CC1=CC(=NOC(=O)c2cccc([N+](=O)[O-])c2)C=C(C)C1=O the results were CHO parental Ca 0, OX1R antag-1 -1, TAAR1 agonist 17, TAAR1 antagonist 9, OX1R antag-2 118*, OX1R HTRF conf 23 and CHO-K1 HTRF 18*.
`C=CCNC(=S)N/N=C(\C)c1cccnc1` gave CHO parental Ca -2, OX1R antag-1 -20, TAAR1 agonist 0, TAAR1 antagonist -2, OX1R antag-2 104*, OX1R HTRF conf 13 and CHO-K1 HTRF 2.
For Cn1c2ccccc2c(=O)c2cc(C#Cc3ccccn3)ccc21 the results were CHO parental Ca -10, OX1R antag-1 29, TAAR1 agonist 4, TAAR1 antagonist 16, OX1R antag-2 90*, OX1R HTRF conf 94* and CHO-K1 HTRF 11.
For O=C(O)Cc1ccc(NC(=O)c2ccc3c(c2)C(=O)N(CC2CCCO2)C3=O)cc1 (stereo not drawn) the results were CHO parental Ca -14, OX1R antag-1 -3, TAAR1 agonist 2, TAAR1 antagonist -11, OX1R antag-2 79*, OX1R HTRF conf 43 and CHO-K1 HTRF 43*.
For O=C(Cc1ccc(Cl)cc1)NN1C(=O)c2ccccc2C1=O the results were CHO parental Ca 10, OX1R antag-1 -1, TAAR1 agonist 9, TAAR1 antagonist -9 and OX1R antag-2 8.
COc1ccc(N(C)S(=O)(=O)c2cccc(C(=O)N3CCN(S(=O)(=O)c4ccc(C)cc4)CC3)c2)cc1 was read as CHO parental Ca -5, OX1R antag-1 -12, TAAR1 agonist 2, TAAR1 antagonist 12 and OX1R antag-2 19.

Source: PubChem BioAssay
